# Screening results (PubChem)
# MEKK2mut PB1 HTS = signal of MEK5 binding to mutant human MEKK2 PB1 domain; bead flow cytometry, Alexa488-MEK5 binding to MEKK2 mutant; percent response, % at 10 µM; 0.35% of 290,000 active; AID 1530; in the data active means percent response above about 24%, passing the limit was not always enough
# STK33 kinase inh = inhibitors of human STK33 kinase; Q9BYT3; purified STK33, MBP phosphorylation, ADP-Glo luminescence; inhibition, % at 10 µM; 0.073% of 320,000 active; AID 2661;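 active means inhibition at or above 25%, using the most active replicate where run in duplicate; inactive means inhibition below 25%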
# GSK3beta inhib = human GSK3beta kinase inhibition | GST-GSK3beta kinase, ADP-Glo luminescence, 60 min; active compounds read low | activity score (negative = inhibition), % at 10 µM | 0.038% of 300,000 active;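 active means more than half of replicate wells score below -50%, meaning over 50% inhibition versus plate controls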;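 further: 0% = median DMSO wells and -100% = median GW8510 positive control wells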
# Target sequence (P49841 whole entry, looked up): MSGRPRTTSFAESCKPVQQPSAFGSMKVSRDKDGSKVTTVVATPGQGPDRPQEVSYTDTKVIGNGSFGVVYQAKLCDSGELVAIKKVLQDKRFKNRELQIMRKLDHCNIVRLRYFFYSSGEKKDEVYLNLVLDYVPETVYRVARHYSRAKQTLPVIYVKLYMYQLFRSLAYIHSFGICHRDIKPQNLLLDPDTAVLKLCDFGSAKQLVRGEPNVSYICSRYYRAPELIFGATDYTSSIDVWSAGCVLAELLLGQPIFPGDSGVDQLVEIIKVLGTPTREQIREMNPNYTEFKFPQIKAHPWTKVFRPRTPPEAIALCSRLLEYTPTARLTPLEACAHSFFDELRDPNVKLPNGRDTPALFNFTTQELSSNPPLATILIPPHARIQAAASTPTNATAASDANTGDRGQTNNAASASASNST
#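 test system = GST-tagged human GSK3beta kinase, cell-free | reagent = 25 µM ATP with peptide substrate | dosing = one dose of 10 µM per compound | schedule = 60 min reaction, RT | detection = luminescent ADP-Glo measurement of ADP formed | control set = DMSO neutral wells and GW8510 at 20 µM as positive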
# GSK3 alpha inh = blocks human GSK-3 alpha kinase; ADP-Glo luminescence, 60 min; inhibition, % at 10 µM; P49840; 0.1% of 320,000 active;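 active means more than half of replicates show inhibition above 20%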;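 further: GST-tagged GSK-3 alpha with peptide substrate and 25 µM ATP; 0% = DMSO neutral wells and 100% = GW8510 positive control wells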
# MEKK3 PB1 HTS = raises or lowers MEK5 binding to the human MEKK3 PB1 domain. binding response (% of control), % at 10 µM. AID 1529. 1.4% of 290,000 active. bead-based flow cytometry, Alexa488-MEK5 binding to MEKK3; actives lie on both sides; 0 = blocked by unlabeled MEK5, 100 = vehicle;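 active means binding response more than 3 SD above or below the average of its plate-row segment, actives on both sides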;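 further: Alexa488 bead fluorescence after subtracting the streptavidin-only scavenger bead signal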
# MEKK2 WT-MEK5 = raises or lowers MEK5 binding to wildtype human MEKK2 PB1 domain | binding response (% of control), % at 10 µM | 1.1% of 290,000 active | AID 1531 | bead flow cytometry, Alexa488-MEK5 binding to MEKK2 WT; actives lie on both sides | Q9Y2U5; in the data active means binding response below about 67% or above about 130%
# MEKK2wt confirm = raises or lowers MEK5 binding to wildtype human MEKK2, retest; shares compounds with MEKK3 PB1 HTS; bead flow cytometry, Alexa488-MEK5 binding to MEKK2 WT; actives lie on both sides; binding response (% of control), % at 10 µM; 2.4% of 5,900 active; in the data active means binding response below about 16% or above about 210%; inactive means in between
# MEKK2mut-MEK5 = signal of MEK5 binding to mutant human MEKK2, retest. shares compounds with MEKK3 PB1 HTS. bead flow cytometry, Alexa488-MEK5 binding to MEKK2 mutant. percent response, % at 10 µM. 2% of 5,900 active; in the data active means percent response mostly above about 71%, no sharp cut-off; inactive means mostly below about 38%;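 further: higher means compound restores mutant binding toward wildtype level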
# MEKK3-MEK5 inh = MEKK3-MEK5 PB1 inhibition, single concentration confirmation; bead flow cytometry, Alexa488-MEK5 binding to MEKK3; active compounds read low; 1.8% of 5,900 active; shares compounds with MEKK3 PB1 HTS; binding response (% of control), % at 10 µM; AID 1894;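 active means binding response below 72% of control, or above a set upper limit, though filed actives all read lower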;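 further: 100% = DMSO only wells and 0% = binding blocked by excess unlabeled MEK5; lower values mean stronger disruption of MEK5 binding to MEKK3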
# Active calls of the source: *; ? = inconclusive; · = no result given; [ ] = dose if it differs, or a comment. Sampled rows, rich in hits. Any-hit rate of the full collection: about 2.1%.
SMILES,MEKK2mut PB1 HTS,STK33 kinase inh,GSK3beta inhib,GSK3 alpha inh,MEKK3 PB1 HTS,MEKK2 WT-MEK5,MEKK2wt confirm,MEKK2mut-MEK5,MEKK3-MEK5 inh
CCO[C@@H]1OC(C(=O)NC2CC2)=C[C@H](c2c[nH]c3ccccc23)[C@H]1CCCO,1.0,-0.8,2.8,1.5,82.0*[inhibitor],111.0,99.0,-7.0,103.0
CCOC(=O)c1ccc(-c2ccc(/C=N/NC(=O)CN(c3cccc(C)c3)S(C)(=O)=O)o2)cc1,9.0,-1.6,0.1,-0.4,101.0,107.0,·,·,·
CC#CCN1c2ccccc2[C@]23C[C@@H](C(=O)OC)N(C(=O)c4cc(C)oc4C)C2=NC(C(=O)OC)=C(C(=O)OC)[C@H]13,1.0,0.0,0.4,-1.9,101.0,92.0,·,·,·
O=C(Cc1ccc([N+](=O)[O-])cc1)NCc1ccccc1Cl,1.0,-1.0,0.6,0.5,146.0*,108.0,98.0,-4.0,102.0
CCOC(=O)Cc1csc(NC(=O)/C=C/c2cccc(Br)c2)n1,-17.0,0.1,-0.3,1.2,44.0*[inhibitor],47.0*[inhibitor],101.0,-3.0,101.0
Oc1ccc2ccccc2c1CN1CCN(C/C=C/c2ccccc2)CC1,25.0*,-1.4,2.6,0.1,117.0,140.0*,122.0,13.0,104.0
CCNC(=O)C1Cc2cc(S(=O)(=O)N3CCCC3)ccc2N1C(C)=O (stereo not given),1.0,-2.0,-0.3,-0.8,97.0,101.0,·,·,·
NC(=O)C1CCN(CC(=O)Nc2cc(S(=O)(=O)N3CCOCC3)ccc2N2CCCC2)CC1,·,-1.1,·,1.1,·,·,·,·,·
C=CCN1c2ccccc2[C@]23C[C@@H](C(=O)OC)N=C2NC(C(=O)OC)=C(C(=O)OC)[C@H]13,1.0,-1.9,0.8,0.1,126.0,150.0*,97.0,-6.0,98.0
COc1ccc(C(=O)N2CCCC(CCC(=O)NCc3ccccc3F)C2)c(OC)n1 (stereo not given),5.0,-1.0,2.4,-1.0,100.0,103.0,·,·,·
COc1cccc(C(=O)N2CCN=C2SC)c1,-4.0,-4.9,-2.7,-0.5,58.0*[inhibitor],76.0,99.0,-5.0,97.0
CCOc1cccc(CN2CCC(N3CCC(C(=O)NCC4CCCO4)CC3)CC2)c1 (stereo not given),6.0,-0.5,2.8,1.4,101.0,115.0,·,·,·
COc1ccc(CN2CCN(C(=O)C3CCN(S(=O)(=O)c4cccs4)CC3)CC2)c(OC)c1OC,-47.0,-0.8,4.8,-3.6,1.0*[inhibitor],1.0*[inhibitor],103.0,4.0,102.0
COc1cccc(OC)c1C(=O)Nc1c(C)n(C)n(-c2ccccc2)c1=O,2.0,-1.6,1.2,-0.2,103.0,102.0,·,·,·
O=C(NCCCN1CCCCC1)c1ccc2c(=O)n(CCc3ccccc3)c(=O)[nH]c2c1,·,-0.3,-0.5,-1.9,·,·,·,·,·
COc1ccc(C2=NN(CCC(=O)NCc3cccs3)C(=O)CC2)cc1,-13.0,-1.0,2.0,-2.7,94.0,92.0,·,·,·
COc1cccc(NC(=O)c2cccnn2)c1,2.0,-1.4,-5.9,-2.2,104.0,103.0,·,·,·
CCc1c(C)nc2ncnn2c1N1CCC(C(=O)NCc2cccs2)CC1,-46.0,-0.8,-3.1,4.3,3.0*[inhibitor],6.0*[inhibitor],93.0,-8.0,93.0
COc1ccc(NC(=O)c2cc(-c3cc(C)cc(C)c3O)n[nH]2)cc1Cl,9.0,0.5,-0.6,-0.6,107.0,167.0*,150.0,16.0,102.0
CSc1cccc(NC(=S)NN(C)C)c1,-34.0,-1.1,0.6,-2.5,68.0*[inhibitor],60.0*[inhibitor],114.0,4.0,106.0
C/C(CC(=O)Nc1cccc(Cl)c1Cl)=N\NC(=O)c1ccccc1C,-18.0,-1.0,4.0,-1.9,3.0*[inhibitor],4.0*[inhibitor],97.0,4.0,102.0
Cc1nc2ccccc2nc1OCc1ccccc1,2.0,-6.9,-3.8,-0.1,91.0,101.0,·,·,·
CCC(C)(C)C1CCC2(CC1)NC(=O)N(CC(=O)NCCc1c[nH]c3ccccc13)C2=O (stereo not given),·,-0.2,·,-2.3,·,·,·,·,·
COc1cc(C(=O)OCC(=O)Nc2ccc(S(=O)(=O)N3CCCC3)cc2)cc(OC)c1OC,·,0.1,·,-0.1,·,·,·,·,·
Nn1cnnc1N/N=C\c1ccc(-c2ccccc2[N+](=O)[O-])o1,0.0,·,-33.0,·,156.0*,106.0,97.0,-1.0,101.0
SMILES,MEKK2mut PB1 HTS,STK33 kinase inh,GSK3beta inhib,GSK3 alpha inh,MEKK3 PB1 HTS,MEKK2 WT-MEK5,MEKK2wt confirm,MEKK2mut-MEK5,MEKK3-MEK5 inh
CC(C(=O)NCc1ccccc1)N1C(=O)c2ccccc2C1=O (stereo not given),-1.0,-6.3,-3.7,-4.1,101.0,101.0,·,·,·
CCOC(=O)CC1NCCc2c1[nH]c1ccc(OC)cc21 (stereo not given),-2.0,-0.2,-6.5,-1.8,99.0,102.0,·,·,·
Cc1cc(C)cc(N(CC(=O)Nc2ccccc2-c2ccccc2)S(=O)(=O)c2ccccc2)c1,0.0,-0.4,-1.9,-0.3,134.0*,107.0,98.0,-4.0,102.0
Cc1ccc(C(C)C)c(OCC(O)CNC2CCCC2)c1 (stereo not given),8.0,-0.3,-4.0,2.2,105.0,117.0,·,·,·
O=C(Cn1c(C(F)(F)F)nc2ccccc21)OCC(=O)c1c[nH]c2ccccc12,10.0,0.8,-2.0,-1.5,101.0,63.0*[inhibitor],96.0,1.0,97.0
Cc1nc2ccccc2nc1OCc1cccc(Cl)c1,-1.0,-3.3,1.1,0.1,128.0*,102.0,104.0,5.0,106.0
COc1nc(-c2ccccc2)ccc1-c1noc(COc2ccccc2)n1,6.0,-1.4,1.0,-1.3,132.0*,123.0,100.0,0.0,101.0
C#CCOCCOCCOCCNc1nc(N2CCN(C(=O)[C@H](CCC(=O)O)n3cc(C(N)Cc4ccc(O)cc4)nn3)CC2)nc(N2CCN(C(=O)[C@H](Cc3ccc(O)cc3)n3cc(C(N)CC(C)C)nn3)CC2)n1 (stereo not given in full),3.0,·,-0.5,·,108.0,?,·,·,·
CCCCN(C(=O)CN1C(=O)C2CCCCC2C1=O)c1c(N)n(CCCC)c(=O)[nH]c1=O (stereo not given),·,-0.8,1.5,0.6,·,·,·,·,·
Cc1ccc(NC(=O)NCC2CCN(Cc3cccc(Cl)c3)CC2)cc1Cl,36.0,1.5,1.2,-3.0,109.0,182.0*,167.0,47.0,109.0
Nc1nonc1C(=O)NCCNCc1cc(Br)ccc1OCc1ccc(F)cc1,10.0,-0.4,-0.1,-0.1,108.0,121.0,·,·,·
